Measurements taken from ChEMBL document CHEMBL1671683, “Activity of linezolid in an in vitro pharmacokinetic-pharmacodynamic model using different dosages and Staphylococcus aureus and Enterococcus faecalis strains with and without a hypermutator phenotype” (Antimicrob Agents Chemother, 2010).

Columns and labels:
[1] = tested on: Staphylococcus aureus; experiment: Bactericidal activity against 14 hrs peripheral compartment culture samples of Staphylococcus aureus RN4220 MutS2 in two-compartment pharmacokinetic/pharmacodynamic model assessed as effect on bacterial count at 600 mg, bid administered as 0.5 hr infusion; format: functional
Outline: (§1)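 An 18-h culture concentrated 50-fold was injected into the peripheral compartment 3 h pre-sampling (~10^8 CFU/ml E. faecalis, 10^9 S. aureus). Counts came from dilution plating (detection limit 2–3 log10 CFU/ml), expressed as Δlog CFU/ml from treatment start. Run in duplicate.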

[2] = tested on: Enterococcus faecalis; experiment: Bactericidal activity against 12 hrs peripheral compartment culture samples of Enterococcus faecalis ATCC 29212 in two-compartment pharmacokinetic/pharmacodynamic model assessed as effect on bacterial count at 200 mg, bid administered as 0.5 hr infusion; format: functional
Outline: (§2)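 Two-compartment hollow-fibre model in cation-adjusted, protein-free MH broth, 37°C. Linezolid given as simulated 0.5-h infusion twice daily. Inoculum grown 18 h, concentrated 50-fold and placed in the peripheral compartment 3 h before t0. Peripheral samples at set times counted by dilution plating. First 10-fold dilution not plated, limiting detection to 2–3 log10 CFU/ml. Δlog CFU/ml taken from t0 count. Duplicates.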

[3] = tested on: Enterococcus faecalis; experiment: Bactericidal activity against 14 hrs peripheral compartment culture samples of Enterococcus faecalis ATCC 29212 in two-compartment pharmacokinetic/pharmacodynamic model assessed as effect on bacterial count at 200 mg, bid administered as 0.5 hr infusion; format: functional; outline: as §1
[4] = tested on: Enterococcus faecalis; experiment: Bactericidal activity against 0.5 hrs peripheral compartment culture samples of Enterococcus faecalis Ef1497 in two-compartment pharmacokinetic/pharmacodynamic model assessed as effect on bacterial count at 600 mg, bid administered as 0.5 hr infusion; format: functional; outline: as §2
[5] = tested on: Enterococcus faecalis; experiment: Bactericidal activity against 1 hr peripheral compartment culture samples of Enterococcus faecalis Ef1497 in two-compartment pharmacokinetic/pharmacodynamic model assessed as effect on bacterial count at 800 mg, bid administered as 0.5 hr infusion; format: functional; outline: as §2
[6] = tested on: Enterococcus faecalis; experiment: Bactericidal activity against 0.5 hrs peripheral compartment culture samples of Enterococcus faecalis Ef1497 MutM3 in two-compartment pharmacokinetic/pharmacodynamic model assessed as effect on bacterial count at 200 mg, bid administered as 0.5 hr infusion; format: functional; outline: as §2
[7] = tested on: Enterococcus faecalis; experiment: Bactericidal activity against 2 hrs peripheral compartment culture samples of Enterococcus faecalis Ef1497 MutM3 in two-compartment pharmacokinetic/pharmacodynamic model assessed as effect on bacterial count at 200 mg, bid administered as 0.5 hr infusion; format: functional; outline: as §1
[8] = tested on: Enterococcus faecalis; experiment: Bactericidal activity against 1 hr peripheral compartment culture samples of Enterococcus faecalis Ef1497 MutM3 in two-compartment pharmacokinetic/pharmacodynamic model assessed as effect on bacterial count at 600 mg, bid administered as 0.5 hr infusion; format: functional; outline: as §2
[9] = tested on: Enterococcus faecalis; experiment: Bactericidal activity against 12 hrs peripheral compartment culture samples of Enterococcus faecalis Ef1497 MutM3 in two-compartment pharmacokinetic/pharmacodynamic model assessed as effect on bacterial count at 600 mg, bid administered as 0.5 hr infusion; format: functional; outline: as §2
[10] = tested on: Enterococcus faecalis; experiment: Bactericidal activity against 12.5 hrs peripheral compartment culture samples of Enterococcus faecalis Ef1497 MutM3 in two-compartment pharmacokinetic/pharmacodynamic model assessed as effect on bacterial count at 600 mg, bid administered as 0.5 hr infusion; format: functional; outline: as §1
[11] = tested on: Staphylococcus aureus; experiment: Bactericidal activity against 2 hrs peripheral compartment culture samples of Staphylococcus aureus RN4220 in two-compartment pharmacokinetic/pharmacodynamic model assessed as effect on bacterial count at 600 mg, bid administered as 0.5 hr infusion; format: functional; outline: as §1
[12] = tested on: Staphylococcus aureus; experiment: Bactericidal activity against 14 hrs peripheral compartment culture samples of Staphylococcus aureus RN4220 in two-compartment pharmacokinetic/pharmacodynamic model assessed as effect on bacterial count at 600 mg, bid administered as 0.5 hr infusion; format: functional; outline: as §1
[13] = tested on: Staphylococcus aureus subsp. aureus RN4220; experiment: T>MIC in Staphylococcus aureus RN4220 MutS2 in two-compartment pharmacokinetic/pharmacodynamic model at 600 mg, bid administered as 0.5 hr infusion for 2 days; format: functional
[14] = tested on: Enterococcus faecalis; experiment: T>MIC in Enterococcus faecalis ATCC 29212 in two-compartment pharmacokinetic/pharmacodynamic model at 600 mg, bid administered as 0.5 hr infusion for 2 days; format: functional
[15] = tested on: Enterococcus faecalis; experiment: T>MIC in Enterococcus faecalis Ef1497 MutM3 in two-compartment pharmacokinetic/pharmacodynamic model at 200 mg, bid administered as 0.5 hr infusion for 2 days; format: functional
[16] = tested on: Enterococcus faecalis; experiment: AUBC (0 to 24 hrs) in Enterococcus faecalis Ef1497 in two-compartment pharmacokinetic/pharmacodynamic model at 600 mg, bid administered as 0.5 hr infusion for 2 days; format: functional
Outline: (§3)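 Hollow-fibre two-compartment model in cation-adjusted, protein-free MH broth at 37°C. Human total-plasma linezolid profile simulated as 0.5-h infusion every 12 h for 48 h. Concentrated 18-h culture injected into the peripheral compartment 3 h before first sample, giving about 10^8 (E. faecalis) or 10^9 (S. aureus) CFU/ml. Viable counts by dilution plating over 0–24 h. Area indices calculated versus growth control curve. Duplicate runs.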

[17] = tested on: Enterococcus faecalis; experiment: AUBC (0 to 24 hrs) in Enterococcus faecalis Ef1497 MutM3 in two-compartment pharmacokinetic/pharmacodynamic model at 600 mg, bid administered as 0.5 hr infusion for 2 days; format: functional; outline: as §3
[18] = tested on: Staphylococcus aureus subsp. aureus RN4220; experiment: ABBC (0 to 24 hrs) in Staphylococcus aureus RN4220 in two-compartment pharmacokinetic/pharmacodynamic model at 600 mg, bid administered as 0.5 hr infusion for 2 days; outline: as §3
[19] = tested on: Enterococcus faecalis; experiment: ABBC (0 to 24 hrs) in Enterococcus faecalis ATCC 29212 in two-compartment pharmacokinetic/pharmacodynamic model at 200 mg, bid administered as 0.5 hr infusion for 2 days; format: functional; outline: as §3
[20] = tested on: Enterococcus faecalis; experiment: ABBC (0 to 24 hrs) in Enterococcus faecalis Ef1497 in two-compartment pharmacokinetic/pharmacodynamic model at 600 mg, bid administered as 0.5 hr infusion for 2 days; format: functional; outline: as §3
[21] = Cmax in two-compartment pharmacokinetic/pharmacodynamic model at 600 mg, bid administered as 0.5 hr infusion over 24 hrs; format: ADME, organism-based; set-up: dose 600 mg; settings: iv
[22] = Tmax in two-compartment pharmacokinetic/pharmacodynamic model at 200 mg, bid administered as 0.5 hr infusion over 24 hrs; format: ADME, organism-based; settings: iv
Outline: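 Two-compartment in vitro hollow-fibre model in cation-adjusted, protein-free Mueller-Hinton broth at 37°C. Human total-plasma linezolid profile simulated as 0.5-h infusion every 12 h for 48 h, computer-controlled syringe pump into central compartment. […] Peripheral samples assayed by validated HPLC-UV (quantification limit 0.39 μg/ml). Tmax read directly from concentration-time profiles. Run in duplicate.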

[23] = Tmax in two-compartment pharmacokinetic/pharmacodynamic model at 800 mg, bid administered as 0.5 hr infusion over 24 hrs; format: ADME, organism-based; settings: iv
[24] = AUC in two-compartment pharmacokinetic/pharmacodynamic model at 600 mg, bid administered as 0.5 hr infusion over 24 hrs; format: ADME; set-up: dose 600 mg, time < 24 hr; settings: in vivo, iv
[25] = in vivo; settings: iv, 800 mg
[26] = Apparent volume of distribution in two-compartment pharmacokinetic/pharmacodynamic model bid administered as 0.5 hr infusion over 24 hrs; settings: in vivo, iv

For CC(=O)NC[C@H]1CN(c2ccc(N3CCOCC3)c(F)c2)C(=O)O1 [LINEZOLID], the log10CFU/ml [1] was -0.58, the log10CFU/ml [2] was 0.14 and the log10CFU/ml [3] was 0.55. It also gave a log10CFU/ml [4] of -0.01, a log10CFU/ml [5] of -0.02 and a log10CFU/ml [6] of -0.009. For the same molecule, the log10CFU/ml [7] was 0.06, the log10CFU/ml [8] was -0.01 and the log10CFU/ml [9] was 0.19. For the same molecule, the log10CFU/ml [10] was 0.22, the log10CFU/ml [11] was -0.26 and the log10CFU/ml [12] was -0.24. For the same molecule, the “fT>MIC” value [13] was 66.6%, the “fT>MIC” value [14] was 69.1% and the “fT>MIC” value [15] was 0%. The AUBC [16] was 215.6 log10CFU/ml.hr, the AUBC [17] was 217.1 log10CFU/ml.hr and the ABBC [18] was -1.21 log10CFU/ml.hr. The ABBC [19] was 5.11 log10CFU/ml.hr, the ABBC [20] was -1.49 log10CFU/ml.hr and the Cmax [21] was 14600 ng/mL. It also gave a Tmax [22] of 30 min, a Tmax [23] of 30 min and an AUC at 24 h [24] of 35400 ng·h/mL. It also gave a half-life [25] of 312 min and a Vd [26] of 115 L.
